Data reported in ChEMBL document CHEMBL2311521, “Design, synthesis, characterization and biological evaluation of novel pyrazole integrated benzophenones” (2013).

How the values were obtained:
Rattus norvegicus [1] = assay: Antiinflammatory activity in rat assessed as inhibition of carrageenan-induced hind paw edema at 100 mg/kg, po administered 1 hr before carrageenan-challenge measured after 1 hr; format: functional
Procedure, shortened: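 Rats (n = 6 per group) were dosed orally, with the vehicle group given 1% w/v gum acacia at 10 ml/kg p.o. One hour after dosing, 0.1 ml of 1% w/v carrageenan was injected subplantar into the hind paw. Paw volume was measured by plethysmometer volume displacement, immersing the paw to the lateral malleolus, at 1, 3 and 6 h after carrageenan.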

[2] = tested on: Radical scavenging activity; assay: Antioxidant activity of the compound assessed as DPPH radical scavenging activity at 100 uM after 20 mins; format: functional
Procedure, shortened: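 Sample solution (0.1 mM) was mixed with an equal volume of 0.1 mM DPPH in ethanol. After 20 min at room temperature, DPPH reduction was read as absorbance at 517 nm.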

Rattus norvegicus [3] = assay: Antiinflammatory activity in rat assessed as inhibition of carrageenan-induced hind paw edema at 100 mg/kg, po administered 1 hr before carrageenan-challenge measured after 6 hrs
[4] = target: T1, Prostaglandin G/H synthase 1 (Ovis aries) (UniProt P05979); assay: Inhibition of ovine COX1 peroxidase activity assessed as appearance of oxidized N,N,N,N'-tetramethyl-p-phenylenediamine by colorimetric analysis relative to control; design: concentration or dose not given beside the values; conditions: concentration not given here
T1 sequence (whole entry): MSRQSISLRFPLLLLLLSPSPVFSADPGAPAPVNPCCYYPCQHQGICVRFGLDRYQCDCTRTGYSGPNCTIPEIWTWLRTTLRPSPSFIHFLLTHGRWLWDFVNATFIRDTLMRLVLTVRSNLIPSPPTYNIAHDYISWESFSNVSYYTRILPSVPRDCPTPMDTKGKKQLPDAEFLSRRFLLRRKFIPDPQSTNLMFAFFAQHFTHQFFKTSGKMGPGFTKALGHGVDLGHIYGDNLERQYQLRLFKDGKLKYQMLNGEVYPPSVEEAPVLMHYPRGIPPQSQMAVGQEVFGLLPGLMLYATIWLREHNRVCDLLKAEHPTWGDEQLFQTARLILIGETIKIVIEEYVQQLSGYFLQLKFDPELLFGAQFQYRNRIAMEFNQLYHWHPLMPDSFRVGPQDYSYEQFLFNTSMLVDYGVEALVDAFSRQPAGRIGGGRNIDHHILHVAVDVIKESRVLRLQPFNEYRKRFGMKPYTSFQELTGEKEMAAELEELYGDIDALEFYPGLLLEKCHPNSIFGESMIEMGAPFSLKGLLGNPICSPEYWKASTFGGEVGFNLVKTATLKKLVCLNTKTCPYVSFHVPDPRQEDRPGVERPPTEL
Procedure, shortened: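 Colorimetric ovine COX inhibitor screening kit: assay buffer, heme, COX-1 enzyme and sample (0.1 mM), with peroxidase activity read by absorbance at 590 nm. Percent inhibition = (1 − T/C) × 100, where C is the uninhibited well. Determinations were run in duplicate.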

Rattus norvegicus [5] = assay: Antiinflammatory activity in rat assessed as inhibition of carrageenan-induced hind paw edema at 100 mg/kg, po administered 1 hr before carrageenan-challenge measured after 3 hrs
[6] = Antioxidant activity assessed as hydroxyl radical scavenging activity at 100 uM after 5 mins; format: functional
[7] = Antioxidant activity assessed as superoxide radical scavenging activity at 100 uM after 5 mins by NBT reduction assay; format: functional
Procedure, shortened: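 Superoxide scavenging by NBT reduction in buffer (100 mM, pH 7.4) with NBT and sample (0.1 mM). The reaction was started by adding PMS, incubated 5 min at room temperature, and read by absorbance at 560 nm.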

inhibition [4] [%]	Compound	Activity (Rattus norvegicus [1]) [mL]	Activity [2] [%]	Activity (Rattus norvegicus [3]) [mL]	Activity (Rattus norvegicus [5]) [mL]	Activity [6] [%]	Activity [7] [%]
58.3	COc1cc(OC)c(-c2ccnn2C)c(O)c1C(=O)c1ccccc1F	1.1	31.5	0.96	1.06	–	–
55.8	COc1cc(OC)c(-c2ccnn2C)c(O)c1C(=O)c1ccc(F)cc1F	1.12	43.6	1.17	1.05	–	–
61.4	COc1ccc(C(=O)c2c(OC)cc(OC)c(-c3ccnn3C)c2O)cc1	0.89	48.9	0.99	0.89	–	–
57.5	COc1cc(OC)c(-c2ccnn2C)c(O)c1C(=O)c1ccccc1	0.81	36.2	1.22	1.11	–	–
61.7	COc1cc(OC)c(-c2ccnn2C)c(O)c1C(=O)c1ccc(Cl)cc1Cl	0.59	26.1	1.62	1.22	–	–
58.3	COc1cc(OC)c(-c2ccnn2C)c(O)c1C(=O)c1cccc(Cl)c1Cl	0.9	29.6	1.29	1.39	–	–

Continued, molecule first:

Compound	inhibition [4] [%]	Activity (Rattus norvegicus [1]) [mL]	Activity [2] [%]	Activity (Rattus norvegicus [3]) [mL]	Activity (Rattus norvegicus [5]) [mL]	Activity [6] [%]	Activity [7] [%]
COc1cc(OC)c(-c2ccnn2C)c(O)c1C(=O)c1cc(Cl)ccc1Cl	52.4	1.01	31.2	1.11	1.1	–	–
COc1cc(OC)c(-c2ccnn2C)c(O)c1C(=O)c1cccc(C(F)(F)F)c1	55.8	0.93	28	1.55	1.44	–	–
O=C1O[C@H]([C@@H](O)CO)C(O)=C1O	–	–	81.5	–	–	52	78.3
COc1cc(OC)c(-c2ccnn2C)c(O)c1C(=O)c1cccc(F)c1	61.7	0.92	34.5	1.63	1.2	–	–
COc1cc(OC)c(-c2ccnn2C)c(O)c1C(=O)c1cccc(Br)c1	59.1	0.92	40.2	0.91	1	–	–
COc1ccc2c(c1)c(CC(=O)O)c(C)n2C(=O)c1ccc(Cl)cc1 [INDOMETHACIN]	–	0.86	–	0.78	0.95	–	–
